Data taken from ChEMBL document CHEMBL1154253, “Synthesis and serotonin transporter activity of sulphur-substituted alpha-alkyl phenethylamines as a new class of anticancer agents” (Eur J Med Chem, 2009).

Experiments:
[1] = molecular target: Sodium-dependent serotonin transporter (Rattus norvegicus, UniProt P31652); assay: Inhibition of [3H]5-HT reuptake at rat SERT expressed in HEK293 cells after 2 mins by liquid scintillation counting; format: cell-based
HEK293 = assay: Cytotoxicity against human HEK293 cells after 48 hrs by neutral red assay; format: cell-based; conditions: HEK293, 48 h, read-out: pEC50 (converted)
Method in brief: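 Neutral Red uptake: 5 × 10⁴ cells/well grown 24–36 h to sub-confluence, then treated 48 h. Cells incubated 3 ± 1 h with NR dye, washed and solubilised in 50% ethanol–1% acetic acid, and absorbance read at 540 nm (690 nm background). Viability given as % of vehicle-treated cells. pEC50 obtained by sigmoidal regression (Hill slope 1) using 4 concentrations in triplicate on two independent days. SERT-line values compared with parental HEK293 by two-way ANOVA with Bonferroni test. Sodium azide 30 mM and Triton-X 2% as positive controls.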

SH-SY5Y = assay: Cytotoxicity against human SH-SY5Y cells after 48 hrs by neutral red assay; format: functional, cell-based
[2] = molecular target: Sodium-dependent dopamine transporter (Homo sapiens, UniProt Q01959); assay: Inhibition of human dopamine transporter
[3] = molecular target: Sodium-dependent noradrenaline transporter (Homo sapiens, UniProt P23975); assay: Inhibition of human noradrenaline transporter
Sodium-dependent noradrenaline transporter, sequence (P23975 whole entry): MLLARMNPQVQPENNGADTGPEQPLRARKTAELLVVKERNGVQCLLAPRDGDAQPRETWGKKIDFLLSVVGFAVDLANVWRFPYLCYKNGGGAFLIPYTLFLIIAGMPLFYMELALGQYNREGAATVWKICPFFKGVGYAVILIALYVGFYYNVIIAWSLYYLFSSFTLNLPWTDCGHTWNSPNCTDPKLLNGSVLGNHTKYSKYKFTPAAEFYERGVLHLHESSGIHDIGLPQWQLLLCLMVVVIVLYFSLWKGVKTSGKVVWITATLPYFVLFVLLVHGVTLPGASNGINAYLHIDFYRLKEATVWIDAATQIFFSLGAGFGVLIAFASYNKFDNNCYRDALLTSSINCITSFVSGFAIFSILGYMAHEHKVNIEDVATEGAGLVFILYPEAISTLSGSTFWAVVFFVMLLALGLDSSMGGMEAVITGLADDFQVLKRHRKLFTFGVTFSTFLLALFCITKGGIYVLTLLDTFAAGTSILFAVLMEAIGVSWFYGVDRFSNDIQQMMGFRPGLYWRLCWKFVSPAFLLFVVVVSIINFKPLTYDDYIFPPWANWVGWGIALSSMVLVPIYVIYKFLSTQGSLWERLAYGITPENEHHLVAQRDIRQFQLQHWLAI

Sodium-dependent serotonin transporter, sequence (P31652 whole entry): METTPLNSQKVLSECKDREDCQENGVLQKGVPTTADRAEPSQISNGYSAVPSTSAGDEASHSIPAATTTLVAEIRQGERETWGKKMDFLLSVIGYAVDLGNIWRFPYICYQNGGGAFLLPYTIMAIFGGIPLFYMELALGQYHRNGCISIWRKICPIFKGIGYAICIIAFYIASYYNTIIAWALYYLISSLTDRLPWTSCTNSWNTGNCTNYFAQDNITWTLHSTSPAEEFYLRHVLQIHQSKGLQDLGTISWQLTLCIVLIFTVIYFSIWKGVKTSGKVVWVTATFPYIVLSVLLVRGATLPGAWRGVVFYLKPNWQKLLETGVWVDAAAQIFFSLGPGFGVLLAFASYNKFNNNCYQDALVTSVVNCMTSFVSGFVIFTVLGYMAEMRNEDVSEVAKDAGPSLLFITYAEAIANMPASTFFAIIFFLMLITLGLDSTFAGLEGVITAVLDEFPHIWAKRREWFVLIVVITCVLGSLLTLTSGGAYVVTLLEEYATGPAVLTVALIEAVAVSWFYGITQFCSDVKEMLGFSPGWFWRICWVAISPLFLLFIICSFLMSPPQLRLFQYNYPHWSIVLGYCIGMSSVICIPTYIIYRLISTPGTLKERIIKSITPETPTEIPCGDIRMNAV
Sodium-dependent dopamine transporter, sequence (Q01959 whole entry): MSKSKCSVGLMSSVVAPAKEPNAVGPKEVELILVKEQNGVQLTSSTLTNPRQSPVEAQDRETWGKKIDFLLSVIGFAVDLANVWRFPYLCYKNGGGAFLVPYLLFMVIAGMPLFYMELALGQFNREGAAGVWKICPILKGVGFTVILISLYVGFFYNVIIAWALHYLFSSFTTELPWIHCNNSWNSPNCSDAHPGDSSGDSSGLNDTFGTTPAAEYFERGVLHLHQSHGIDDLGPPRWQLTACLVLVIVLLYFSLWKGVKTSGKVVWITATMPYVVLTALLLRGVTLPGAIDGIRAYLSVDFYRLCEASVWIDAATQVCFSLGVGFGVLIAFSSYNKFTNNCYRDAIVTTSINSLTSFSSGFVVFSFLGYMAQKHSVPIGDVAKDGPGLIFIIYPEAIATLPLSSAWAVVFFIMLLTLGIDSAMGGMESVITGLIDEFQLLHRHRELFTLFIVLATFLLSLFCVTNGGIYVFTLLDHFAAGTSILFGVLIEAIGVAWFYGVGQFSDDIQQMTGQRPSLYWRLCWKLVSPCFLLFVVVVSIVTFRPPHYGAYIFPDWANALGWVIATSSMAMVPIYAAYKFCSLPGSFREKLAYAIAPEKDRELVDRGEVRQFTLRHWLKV

Structure (SMILES)	IC50 [1] [µM]	EC50 (HEK293) [µM]	EC50 (SH-SY5Y; read-out: EC50) [µM]	EC50 (SH-SY5Y; read-out: pEC50 (converted)) [µM]	IC50 [2] [µM]	IC50 [3] [µM]
CC(N)Cc1ccc(SCc2ccccc2)cc1 (stereo not given)	0.679	2.95	1	19.5	–	–
CSc1ccc(CC(C)NC(C)C)cc1 (stereo not given)	1.85	30.9	–	1950	–	–
CCSc1ccc(CC(N)CC)cc1 (stereo not given)	1.29	5.13	–	53.7	–	–
CCNC(C)Cc1ccc(SC)cc1 (stereo not given)	0.963	16.2	–	1860	–	–
CCC(Cc1ccc(SC)cc1)NCCOC (stereo not given)	2.82	16.2	–	3890	–	–
CCNC(CC)Cc1ccc(SC)cc1 (stereo not given)	0.823	10	–	151	–	–
CCSc1ccc(CC(CC)NO)cc1 (stereo not given)	1.45	11.5	–	1820	–	–
CCC(Cc1ccc(SC)cc1)NC1CC1 (stereo not given)	0.872	10.7	–	> 10000	–	–
COCCNC(C)Cc1ccc(SC)cc1 (stereo not given)	3.58	22.9	–	1350	–	–
CCNC(CC)Cc1ccc(SCC)cc1 (stereo not given)	1.8	251	–	245	–	–
CCSc1ccc(CC(C)N)cc1 (stereo not given)	1.4	15.1	1	64.6	–	–
C=CCNC(C)Cc1ccc(SC)cc1 (stereo not given)	0.524	15.5	–	123	–	–
CCCNC(CC)Cc1ccc(SC)cc1 (stereo not given)	0.621	303	–	3020	–	–
CSc1ccc(CC(C)NC2CC2)cc1 (stereo not given)	0.702	18.6	–	372	–	–
C#CCNC(CC)Cc1ccc(SC)cc1 (stereo not given)	0.399	20.4	–	394	–	–
CCSc1ccc(CC(C)NC)cc1 (stereo not given)	0.724	7.59	–	282	–	–
CON(C)C(C)Cc1ccc(SC)cc1 (stereo not given)	25.1	525	–	> 10000	–	–
CCC(N)Cc1ccc(SC)cc1 (stereo not given)	0.611	14.8	–	437	–	–

Structure (SMILES)	IC50 [1] [µM]	EC50 (HEK293) [µM]	EC50 (SH-SY5Y; read-out: EC50) [µM]	EC50 (SH-SY5Y; read-out: pEC50 (converted)) [µM]	IC50 [2] [µM]	IC50 [3] [µM]
CCC(Cc1ccc(SC)cc1)NC (stereo not given)	0.437	50.1	–	832	–	–
CCNC(C)Cc1ccc(SCC)cc1 (stereo not given)	0.478	6.31	–	302	–	–
CCSc1ccc(CC(C)NO)cc1 (stereo not given)	0.625	32.4	–	708	–	–
CCSc1ccc(CC(CC)N(C)O)cc1 (stereo not given)	2	51.3	–	209	–	–
C#CCNC(C)Cc1ccc(SC)cc1 (stereo not given)	0.688	24.5	–	2340	–	–
CC(N)Cc1ccc(SCCN(C)C)cc1 (stereo not given)	43.3	8.71	1	240	–	–
CONC(C)Cc1ccc(SC)cc1 (stereo not given)	0.664	11	–	2450	–	–
CSc1ccc(CC(C)NO)cc1 (stereo not given)	0.436	38	–	575	–	–
CCC(Cc1ccc(SC)cc1)NO (stereo not given)	0.598	8.51	–	31.6	–	–
CSc1ccc(CC(C)N(C)O)cc1 (stereo not given)	1.87	24	–	229	–	–
CCC(Cc1ccc(SC)cc1)NC(C)C (stereo not given)	1.94	17.4	–	339	–	–
COc1ccc(CC(C)N)cc1 (stereo not given) [PARA-METHOXYAMPHETAMINE]	0.173	457	–	> 10000	–	–
CC(N)Cc1ccc2c(c1)OCO2 (stereo not given) [TENAMFETAMINE]	0.996	324	–	> 10000	0.89	0.266
CCSc1ccc(CC(C)N(C)O)cc1 (stereo not given)	1.57	12.3	–	43.7	–	–
CNC(C)Cc1ccc(SC)cc1 (stereo not given)	0.417	19.5	–	1550	–	–
CSc1ccc(CC(C)NCCO)cc1 (stereo not given)	0.868	10	–	2290	–	–
CSc1ccc(CC(C)N(C)C)cc1 (stereo not given)	0.52	20	–	1860	–	–
